Experimental findings from ChEMBL document CHEMBL2203235, “Optimization of a natural product-based class of γ-secretase modulators” (J Med Chem, 2012) are described below.

Data set [1] has as its system CHO-2B7. The data set can be described thus: Modulation of gamma secretase in CHO-2B7 cells assessed as reduction in amyloid beta 42 level at 20 uM after 5 hrs by MSD ELISA. Type of data set: cell-based. Set-up: scale not given: the % may be the effect or the level left. Conditions: Cricetulus griseus. In general terms: In an ELISA, binding on a coated surface is turned into a signal by an enzyme label.

Data set [2] is described as follows: (§1) Metabolic stability in human liver microsomes assessed as compound remaining at 1 uM at 60 mins by LC/MS/MS analysis in absence of NADPH. Type of data set: ADME, Microsome. Conditions: liver microsomes, read-out: Stability. The method, boiled down:
(§2)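 Human liver microsomes were run without NADPH as a qualitative read of susceptibility to enzymatic hydrolysis. The read-out was percent parent remaining at 60 min.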
On the technique in general: Microsomes from liver hold many membrane-bound enzymes, among them those of drug oxidation.

Data set [3] relates to CHO-2B7. The data set can be described thus: Modulation of gamma secretase in CHO-2B7 cells assessed as reduction in amyloid beta 40 level at 20 uM after 5 hrs by MSD ELISA. In kind it is cell-based. Set-up: scale not given: the % may be the effect or the level left. Conditions: Cricetulus griseus.
The test system of data set [4] is Liver microsomes. The description is as §1. Type of data set: ADME, Microsome. Conditions: microsomes, 1 h, 1 µM. The method, boiled down: as §2
Data set [5] can be described thus: Modulation of gamma secretase in CHO-2B7 cells assessed as reduction in amyloid beta 42 level after 5 hrs by MSD ELISA. Type of data set: cell-based. Conditions: Cricetulus griseus, CHO-2B7, 5 h.
Data set [6] concerns Liver microsomes. The data set can be described thus: Metabolic stability in human liver microsomes at 1 uM after 60 mins by LC/MS/MS analysis. Conditions: 1 h.
Data set [7] in a line: Modulation of gamma secretase in CHO-2B7 cells assessed as reduction in amyloid beta 40 level after 5 hrs by MSD ELISA. Type of data set: cell-based. Conditions: Cricetulus griseus, CHO-2B7, 5 h.

For the compound `C[C@@H]1C[C@H]([C@H](OC(=O)N(C)C)C(C)(C)O)O[C@H]2[C@H]1[C@@]1(C)CC[C@@]34C[C@@]35CC[C@H](O)C(C)(C)[C@@H]5CC[C@H]4[C@]1(C)[C@H]2O`, the Activity in the data set on CHO-2B7 [1] is 53%. The remaining at 1 h, 1 µM in data set [2] was 115%.
The term IC50 denotes the concentration that gives 50% inhibition. In the case of `CNC(=O)O[C@H](C(C)C)[C@H]1C[C@@H](C)[C@H]2[C@H](O1)[C@H](O)[C@@]1(C)[C@@H]3CC[C@H]4C(C)(C)[C@@H](OC(=O)N5CCC5)CC[C@@]45C[C@@]35CC[C@]21C`, in the data set with CHO-2B7 [3], the Activity is 47%. In addition, the Stability in the data set on Liver microsomes [4] worked out at 152%. Also, the IC50 in data set [5] came out at 17 µM.
For the compound `CC(C)[C@@H](OC(=O)N(C)C)[C@H]1C[C@@H](C)[C@H]2[C@H](O1)[C@H](O)[C@@]1(C)[C@@H]3CC[C@H]4C(C)(C)[C@@H](OC(=O)N5CCC5)CC[C@@]45C[C@@]35CC[C@]21C`, the Activity in the data set on CHO-2B7 [3] and with CHO-2B7 [1] was 0% in each case. For the same compound, the Stability with Liver microsomes [4] was determined as 127%.
In the case of `C[C@@H]1C[C@H]([C@H](O)C(C)(C)O)O[C@H]2[C@H]1[C@@]1(C)CC[C@@]34C[C@@]35CC[C@H](O[C@H]3CN(C(=O)C6(C)COC6)CCO3)C(C)(C)[C@@H]5CC[C@H]4[C@]1(C)[C@H]2O`, in the data set on CHO-2B7 [1], the Activity stood at 50%. For the same compound, the IC50 in data set [5] was 0.07 µM.
`CC(C)[C@@H](OC(=O)N1CCC1)[C@H]1C[C@@H](C)[C@H]2[C@H](O1)[C@H](O)[C@@]1(C)[C@@H]3CC[C@H]4C(C)(C)[C@@H](O[C@H]5CN(CC(=O)O)CCO5)CC[C@@]45C[C@@]35CC[C@]21C`: in the data set on Liver microsomes [6], the Stability entry was “Stable”. In addition, in the data set with CHO-2B7 [3], the Activity amounted to 41%. Besides, the IC50 in data set [5] worked out at 0.7 µM.
Take `CC(C)[C@@H](OC(N)=O)[C@H]1C[C@@H](C)[C@H]2[C@H](O1)[C@H](O)[C@@]1(C)[C@@H]3CC[C@H]4C(C)(C)[C@@H](OC(=O)N5CCC5)CC[C@@]45C[C@@]35CC[C@]21C`: the Activity in the data set on CHO-2B7 [3] was determined as 15%; in the data set with CHO-2B7 [1] it was 40%. In addition, the remaining at 1 h, 1 µM in data set [2] was determined as 106%.
Turning to `COC(=O)OC[C@H]1C[C@@H](C)[C@H]2[C@H](O1)[C@H](O)[C@@]1(C)[C@@H]3CC[C@H]4C(C)(C)[C@@H](O[C@H]5CN(C(=O)CC6CC6)CCO5)CC[C@@]45C[C@@]35CC[C@]21C`, in the data set with CHO-2B7 [3], the Activity amounted to 46%. The remaining at 1 h, 1 µM in data set [2] worked out at 59%. The IC50 in data set [5] was 0.33 µM.
For `CC(C)[C@@H](OC(=O)N(C)C)[C@H]1C[C@@H](C)[C@H]2[C@H](O1)[C@H](O)[C@@]1(C)[C@@H]3CC[C@H]4C(C)(C)[C@@H](OC(N)=O)CC[C@@]45C[C@@]35CC[C@]21C`, the IC50 in data set [7] was determined as 19 µM; in data set [5] it was 0.92 µM. Further, in the data set on Liver microsomes [4], the Stability is 131%.
`CNC(=O)O[C@@H]([C@H]1C[C@@H](C)[C@H]2[C@H](O1)[C@H](O)[C@@]1(C)[C@@H]3CC[C@H]4C(C)(C)[C@@H](O)CC[C@@]45C[C@@]35CC[C@]21C)C(C)(C)O`: the Activity in the data set on CHO-2B7 [1] was 27%. Further, the remaining at 1 h, 1 µM in data set [2] stood at 96%.
Take `CC(C)[C@@H](OC(=O)N1CCC1)[C@H]1C[C@@H](C)[C@H]2[C@H](O1)[C@H](O)[C@@]1(C)[C@@H]3CC[C@H]4C(C)(C)[C@@H](OC(=O)N5CCC(F)(F)CC5)CC[C@@]45C[C@@]35CC[C@]21C`: in the data set with Liver microsomes [6], the Stability result is on record as “Stable”. For the same compound, the Activity with CHO-2B7 [3] was 12%. Further, in data set [5], the IC50 was found to be 9.1 µM.
As to `CC(C)[C@@H](OC(=O)N1CCC1)[C@H]1C[C@@H](C)[C@H]2[C@H](O1)[C@H](O)[C@@]1(C)[C@@H]3CC[C@H]4C(C)(C)[C@@H](OC(N)=O)CC[C@@]45C[C@@]35CC[C@]21C`, the Stability in the data set on Liver microsomes [4] is listed as 150%.
On to `CC(C)[C@@H](OC(N)=O)[C@H]1C[C@@H](C)[C@H]2[C@H](O1)[C@H](O)[C@@]1(C)[C@@H]3CC[C@H]4C(C)(C)[C@@H](OC(=O)N5CCOCC5)CC[C@@]45C[C@@]35CC[C@]21C`, for which the Activity in the data set with CHO-2B7 [3] is 32%. The Stability in the data set on Liver microsomes [4] is listed as 130%. In data set [5], the IC50 worked out at 3.4 µM.
For `C[C@@H]1C[C@H](COC(=O)N(C)C)O[C@H]2[C@H]1[C@@]1(C)CC[C@@]34C[C@@]35CC[C@H](O[C@H]3CN(C(=O)CC6CC6)CCO3)C(C)(C)[C@@H]5CC[C@H]4[C@]1(C)[C@H]2O`, the Activity in the data set on CHO-2B7 [3] worked out at 63%. The remaining at 1 h, 1 µM in data set [2] was 81%. In data set [5], the IC50 is 1.2 µM.
As for `CC(C)[C@@H](OC(=O)N1CCC1)[C@H]1C[C@@H](C)[C@H]2[C@H](O1)[C@H](O)[C@@]1(C)[C@@H]3CC[C@H]4C(C)(C)[C@@H](OC(=O)NC5CCOCC5)CC[C@@]45C[C@@]35CC[C@]21C`, the Stability result in the data set with Liver microsomes [6] was “Stable”. Moreover, the Activity in the data set with CHO-2B7 [3] amounted to 27%. The IC50 in data set [5] is 3 µM.
For the compound `CCO[C@@H]([C@H]1C[C@@H](C)[C@H]2[C@H](O1)[C@H](O)[C@@]1(C)[C@@H]3CC[C@H]4C(C)(C)[C@@H](OC(=O)NCCNS(=O)(=O)C(F)(F)F)CC[C@@]45C[C@@]35CC[C@]21C)C(C)(C)O`, the Stability entry in the data set with Liver microsomes [6] is recorded as “Stable”. For the same compound, in the data set on CHO-2B7 [3], the Activity was found to be 13%. Also, the IC50 in data set [5] was determined as 0.71 µM.
Turning to `CC(=O)O[C@@H]([C@H]1C[C@@H](C)[C@H]2[C@H](O1)[C@H](O)[C@@]1(C)[C@@H]3CC[C@H]4C(C)(C)[C@@H](O[C@H]5CN(C(=O)CC6CC6)CCO5)CC[C@@]45C[C@@]35CC[C@]21C)C(C)(C)O`, the Activity with CHO-2B7 [3] was found to be 38%. Moreover, the remaining at 1 h, 1 µM in data set [2] turned out to be 2%. Further, the IC50 in data set [5] is 0.13 µM.
In the case of `CC(C)[C@@H](OC(=O)N1CCC1)[C@H]1C[C@@H](C)[C@H]2[C@H](O1)[C@H](O)[C@@]1(C)[C@@H]3CC[C@H]4C(C)(C)[C@@H](OC(=O)N5CCC5)CC[C@@]45C[C@@]35CC[C@]21C`, the Stability result is listed as “Stable” in the data set on Liver microsomes [6] and 158% in the data set with Liver microsomes [4]. The IC50 worked out at 10 µM in data set [7] and 0.47 µM in data set [5].
As for `CC(=O)OC[C@H]1C[C@@H](C)[C@H]2[C@H](O1)[C@H](O)[C@@]1(C)[C@@H]3CC[C@H]4C(C)(C)[C@@H](O[C@H]5CN(C6COC6)CCO5)CC[C@@]45C[C@@]35CC[C@]21C`, the Activity in the data set on CHO-2B7 [3] and with CHO-2B7 [1] was 0% in each case. For the same compound, the remaining at 1 h, 1 µM in data set [2] was determined as 0%.
As to `CC(C)[C@@H](OC(=O)N(C)C)[C@H]1C[C@@H](C)[C@H]2[C@H](O1)[C@H](O)[C@@]1(C)[C@@H]3CC[C@H]4C(C)(C)[C@@H](OC(=O)N5CCOCC5)CC[C@@]45C[C@@]35CC[C@]21C`, in the data set on CHO-2B7 [3], the Activity worked out at 17%. The remaining at 1 h, 1 µM in data set [2] came to 118%. The IC50 in data set [5] amounted to 7.4 µM.
Consider `C[C@@H]1C[C@H]([C@H](O)C(C)(C)O)O[C@H]2[C@H]1[C@@]1(C)CC[C@@]34C[C@@]35CC[C@H](O[C@H]3CN(C(=O)c6nccn6C)CCO3)C(C)(C)[C@@H]5CC[C@H]4[C@]1(C)[C@H]2O`, for which, in the data set on CHO-2B7 [1], the Activity is 5%. The IC50 in data set [5] was 0.13 µM.
As to `CC(C)[C@@H](OC(=O)N1CCC1)[C@H]1C[C@@H](C)[C@H]2[C@H](O1)[C@H](O)[C@@]1(C)[C@@H]3CC[C@H]4C(C)(C)[C@@H](O[C@H]5CN(C(=O)CNS(=O)(=O)C(F)(F)F)CCO5)CC[C@@]45C[C@@]35CC[C@]21C`, in the data set on Liver microsomes [6], the Stability entry is recorded as “Stable”. For the same compound, the Activity in the data set with CHO-2B7 [3] worked out at 49%. Also, in data set [5], the IC50 amounted to 1.3 µM.
`CNC(=O)O[C@H](C(C)C)[C@H]1C[C@@H](C)[C@H]2[C@H](O1)[C@H](O)[C@@]1(C)[C@@H]3CC[C@H]4C(C)(C)[C@@H](OC(=O)N5CCOCC5)CC[C@@]45C[C@@]35CC[C@]21C`: the Activity in the data set on CHO-2B7 [3] is 17%. In addition, the Stability with Liver microsomes [4] was 139%. Moreover, in data set [5], the IC50 was 4.6 µM.
On to `CNC(=O)O[C@H](C(C)C)[C@H]1C[C@@H](C)[C@H]2[C@H](O1)[C@H](O)[C@@]1(C)[C@@H]3CC[C@H]4C(C)(C)[C@@H](OC(N)=O)CC[C@@]45C[C@@]35CC[C@]21C`, for which, in the data set on CHO-2B7 [3], the Activity is 40%. The remaining at 1 h, 1 µM in data set [2] worked out at 117%. Moreover, the IC50 in data set [5] turned out to be 0.95 µM.
In the case of `C[C@@H]1C[C@H]([C@H](O)C(C)(C)O)O[C@H]2[C@H]1[C@@]1(C)CC[C@@]34C[C@@]35CC[C@H](O[C@H]3CN(CC(N)=O)CCO3)C(C)(C)[C@@H]5CC[C@H]4[C@]1(C)[C@H]2O`, the Activity in the data set on CHO-2B7 [1] amounted to 0%. Also, in data set [5], the IC50 is 0.06 µM.
In the case of `CC(C)[C@@H](OC(N)=O)[C@H]1C[C@@H](C)[C@H]2[C@H](O1)[C@H](O)[C@@]1(C)[C@@H]3CC[C@H]4C(C)(C)[C@@H](OC(=O)NC5CNC5)CC[C@@]45C[C@@]35CC[C@]21C`, the figures for the IC50 in data set [7] and in data set [5] were 4 µM and 0.16 µM, respectively. Besides, the Stability in the data set on Liver microsomes [4] was 121%.
As to `CC(C)[C@@H](OC(=O)N1CCC1)[C@H]1C[C@@H](C)[C@H]2[C@H](O1)[C@H](O)[C@@]1(C)[C@@H]3CC[C@H]4C(C)(C)[C@@H](OC(=O)NC5CNC5)CC[C@@]45C[C@@]35CC[C@]21C`, the Stability result with Liver microsomes [6] was “Stable”; with Liver microsomes [4], 127%. Also, the IC50 in data set [7] came to 2.6 µM; in data set [5], 0.1 µM.
